# In ChEMBL document CHEMBL1157638, “Fluorescent epigenetic small molecule induces expression of the tumor suppressor ras-association domain family 1A and inhibits human prostate xenograft” (J Med Chem, 2010):
# Activity calls are given as the source filed them. The rule behind the calls is not given here.
# What was measured:
# MOLT-4 [1] = experiment: Growth inhibition of human MOLT4 cells assessed as cell growth at 10 uM relative to untreated control; format: functional; conditions: read-out: Activity
# SK-MEL-5 = experiment: Growth inhibition of human SK-MEL-5 cells assessed as cell growth at 1 nM relative to untreated control; format: functional; conditions: read-out: Activity
# Malme-3M = experiment: Growth inhibition of human MALME-3M cells assessed as cell growth at 1 nM relative to untreated control; format: functional; conditions: read-out: Activity
# M14 = experiment: Growth inhibition of human M14 cells assessed as cell growth at 1 uM relative to untreated control; format: functional; conditions: read-out: Activity
# SF-268 = experiment: Growth inhibition of human SF268 cells assessed as cell growth at 10 nM relative to untreated control; format: functional; conditions: read-out: Activity
# RXF 393 [2] = experiment: Growth inhibition of human RXF393 cells assessed as cell growth at 10 nM relative to untreated control; format: functional; conditions: read-out: Activity
# DU-145 [3] = experiment: Growth inhibition of human DU145 cells assessed as cell growth at 10 uM relative to untreated control; format: functional; conditions: read-out: Activity
# Method in brief: (§1)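 Run externally at the National Cancer Institute as a 59-cell-line panel screen, with concentrations up to 100 μM. Growth was scored relative to control, where negative growth or total cell kill was possible. Data are in the Supporting Information.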
# 786-0 = experiment: Growth inhibition of human 786-0 cells assessed as cell growth at 10 uM relative to untreated control; format: functional; conditions: read-out: Activity
# OVCAR-4 [4] = experiment: Growth inhibition of human OVCAR4 cells assessed as cell growth at 100 nM relative to untreated control; format: functional; conditions: read-out: Activity
# MCF7 [5] = experiment: Growth inhibition of human MCF7 cells assessed as cell growth at 100 nM relative to untreated control; format: functional; conditions: read-out: Activity
# NCI-H322M = experiment: Growth inhibition of human NCI-H322M cells assessed as cell growth at 10 uM relative to untreated control; format: functional; conditions: read-out: Activity
# NCI/ADR-RES = experiment: Growth inhibition of human NCI/ADR-RES cells assessed as cell growth at 10 nM relative to untreated control; format: functional; conditions: read-out: Activity
# OVCAR-8 = experiment: Growth inhibition of human OVCAR8 cells assessed as cell growth at 100 nM relative to untreated control; format: functional; conditions: read-out: Activity
# OVCAR-4 [6] = experiment: Growth inhibition of human OVCAR4 cells assessed as cell growth at 1 nM relative to untreated control; format: functional; conditions: read-out: Activity
# EKVX [7] = experiment: Growth inhibition of human EKVX cells assessed as cell growth at 10 nM relative to untreated control; format: functional; conditions: read-out: Activity; method in brief: as §1
# RXF 393 [8] = experiment: Growth inhibition of human RXF393 cells; format: functional
# EKVX [9] = experiment: Growth inhibition of human EKVX cells assessed as cell growth at 1 uM relative to untreated control; format: functional; conditions: read-out: Activity; method in brief: as §1
# MCF7 [10] = experiment: Growth inhibition of human MCF7 cells assessed as cell growth at 10 uM relative to untreated control; format: functional; conditions: read-out: Activity
# HCC 2998 [11] = experiment: Growth inhibition of human HCC2998 cells assessed as cell growth at 1 uM relative to untreated control; format: functional; conditions: read-out: Activity; method in brief: as §1
# PC-3 [12] = experiment: Growth inhibition of human PC3 cells; format: functional
# DU-145 [13] = experiment: Growth inhibition of human DU145 cells assessed as cell growth at 1 nM relative to untreated control; format: functional; conditions: read-out: Activity; method in brief: as §1
# RXF 393 [14] = experiment: Growth inhibition of human RXF393 cells assessed as cell growth at 1 nM relative to untreated control; format: functional; conditions: read-out: Activity
# NCI-H460 = experiment: Growth inhibition of human NCI-H460 cells assessed as cell growth at 10 nM relative to untreated control; format: functional; conditions: read-out: Activity
# A498 = experiment: Growth inhibition of human A498 cells assessed as cell growth at 10 uM relative to untreated control; format: functional; conditions: read-out: Activity
# CAKI-1 = experiment: Growth inhibition of human Caki1 cells; format: functional; method in brief: as §1
# IGROV-1 = experiment: Growth inhibition of human IGROV1 cells assessed as cell growth at 100 nM relative to untreated control; format: functional; conditions: read-out: Activity
# HOP-62 = experiment: Growth inhibition of human HOP62 cells assessed as cell growth at 10 nM relative to untreated control; format: functional; conditions: read-out: Activity; method in brief: as §1
# COLO 205 [15] = experiment: Growth inhibition of human COLO205 cells assessed as cell growth at 10 nM relative to untreated control; format: functional; conditions: read-out: Activity
# HCC 2998 [16] = experiment: Growth inhibition of human HCC2998 cells assessed as cell growth at 10 uM relative to untreated control; format: functional; conditions: read-out: Activity; method in brief: as §1
# NCI-H23 [17] = experiment: Growth inhibition of human NCI-H23 cells; format: functional
# SK-MEL-28 = experiment: Growth inhibition of human SK-MEL-28 cells; format: functional
# MOLT-4 [18] = experiment: Growth inhibition of human MOLT4 cells; format: functional
# UO-31 = experiment: Growth inhibition of human UO31 cells assessed as cell growth at 1 uM relative to untreated control; format: functional; conditions: read-out: Activity
# [19] = molecular target: DNA (cytosine-5)-methyltransferase 3B (Homo sapiens) (UniProt Q9UBC3); experiment: Binding affinity to DNMT3b in human PC3 cells cytoplasm at 5 uM after 1 hr by antibody staining; format: cell-based; conditions: PC-3
# Method in brief: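 PC-3 cells were plated overnight on fibronectin/[…]-coated slides and treated with 5 μM compound or DMSO for 1-6 h. Cells were PBS-washed, fixed in 4% formaldehyde, and stained with propidium iodide (nuclei) and anti-DNMT3a or anti-DNMT3b antibody. The compound was excited at 725 nm by multiphoton laser and imaged through a 500-550 nm filter by confocal microscopy.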
# SF-539 = experiment: Growth inhibition of human SF539 cells assessed as cell growth at 10 nM relative to untreated control; format: functional; conditions: read-out: Activity
# NCI-H23 [20] = experiment: Growth inhibition of human NCI-H23 cells assessed as cell growth at 1 uM relative to untreated control; format: functional; conditions: read-out: Activity
# COLO 205 [21] = experiment: Growth inhibition of human COLO205 cells; format: functional
# EKVX [22] = experiment: Growth inhibition of human EKVX cells; format: functional; method in brief: as §1
# A549 = experiment: Growth inhibition of human A549 cells assessed as cell growth at 10 nM relative to untreated control; format: functional; conditions: read-out: Activity
# MDA-MB-231 = experiment: Growth inhibition of human MDA-MB-231 cells assessed as cell growth at 10 nM relative to untreated control; format: functional; conditions: read-out: Activity
# SF-295 = experiment: Growth inhibition of human SF295 cells assessed as cell growth at 1 uM relative to untreated control; format: functional; conditions: read-out: Activity
# SNB-75 = experiment: Growth inhibition of human SNB75 cells assessed as cell growth at 10 nM relative to untreated control; format: functional; conditions: read-out: Activity
# SK-MEL-2 = experiment: Growth inhibition of human SK-MEL-2 cells assessed as cell growth at 1 nM relative to untreated control; format: functional; conditions: read-out: Activity
# OVCAR-4 [23] = experiment: Growth inhibition of human OVCAR4 cells assessed as cell growth at 1 uM relative to untreated control; format: functional; conditions: read-out: Activity
# PC-3 [24] = experiment: Growth inhibition of human PC3 cells assessed as cell growth at 10 nM relative to untreated control; format: functional; conditions: read-out: Activity
# [25] = read-out: LC50 (the source's name)
compound,measurement,setting,value
COc1ccc2c(c1)[nH]c1c(C)c(OS(=O)(=O)c3cccc4c(N(C)C)cccc34)ccc12,growth at 10 µM,MOLT-4 [1],7%
same,growth at 0.001 µM,SK-MEL-5,100%
same,growth at 0.001 µM,Malme-3M,93%
same,growth at 1 µM,M14,29%
same,growth at 0.01 µM,SF-268,111%
same,growth at 0.01 µM,RXF 393 [2],107%
same,growth at 10 µM,DU-145 [3],2%
same,growth at 10 µM,786-0,6%
same,growth at 0.1 µM,OVCAR-4 [4],87%
same,growth at 0.1 µM,MCF7 [5],81%
same,growth at 10 µM,NCI-H322M,34%
same,growth at 0.01 µM,NCI/ADR-RES,111%
same,growth at 0.1 µM,OVCAR-8,101%
same,growth at 0.001 µM,OVCAR-4 [6],94%
same,growth at 0.01 µM,EKVX [7],96%
same,GI50,RXF 393 [8],2.44 µM
same,TGI,RXF 393 [8],5.95 µM
same,CC50,RXF 393 [8]; [25],> 100 µM
same,growth at 1 µM,EKVX [9],35%
same,growth at 10 µM,MCF7 [10],8%
same,growth at 1 µM,HCC 2998 [11],52%
same,GI50,PC-3 [12],39.3 µM
same,TGI,PC-3 [12],> 100 µM
same,CC50,PC-3 [12]; [25],> 100 µM
same,growth at 0.001 µM,DU-145 [13],113%
same,growth at 0.001 µM,RXF 393 [14],103%
same,growth at 0.01 µM,NCI-H460,101%
same,growth at 10 µM,A498,-4%
same,GI50,CAKI-1,27.5 µM
same,TGI,CAKI-1,> 100 µM
same,CC50,CAKI-1; [25],> 100 µM
same,growth at 0.1 µM,IGROV-1,98%
same,growth at 0.01 µM,HOP-62,111%
same,growth at 0.01 µM,COLO 205 [15],94%
same,growth at 10 µM,HCC 2998 [16],-5%
same,GI50,NCI-H23 [17],4.08 µM
same,TGI,NCI-H23 [17],> 100 µM
same,CC50,NCI-H23 [17]; [25],> 100 µM
same,GI50,SK-MEL-28,50.3 µM
same,TGI,SK-MEL-28,> 100 µM
same,CC50,SK-MEL-28; [25],> 100 µM
same,GI50,MOLT-4 [18],4.19 µM
same,TGI,MOLT-4 [18],> 100 µM
same,CC50,MOLT-4 [18]; [25],> 100 µM
same,growth at 1 µM,UO-31,54%
same,Activity,[19],Active
same,growth at 0.01 µM,SF-539,95%
same,growth at 1 µM,NCI-H23 [20],30%
same,GI50,COLO 205 [21],4.24 µM
same,TGI,COLO 205 [21],> 100 µM
same,CC50,COLO 205 [21]; [25],> 100 µM
same,GI50,EKVX [22],5.44 µM
same,TGI,EKVX [22],> 100 µM
same,CC50,EKVX [22]; [25],> 100 µM
same,growth at 0.01 µM,A549,97%
same,growth at 0.01 µM,MDA-MB-231,86%
same,growth at 1 µM,SF-295,15%
same,growth at 0.01 µM,SNB-75,118%
same,growth at 0.001 µM,SK-MEL-2,115%
same,growth at 1 µM,OVCAR-4 [23],44%
same,growth at 0.01 µM,PC-3 [24],100%
